Reference: ChEMBL document CHEMBL1124521, “Effect of structural modifications in the C7-C11 region of the retinoid skeleton on biological activity in a series of aromatic retinoids” (1989)

What was measured:
F9 [1] = assay: Ability to displace [3H]all-trans-retinoic acid from F9 embryonal carcinoma cells, was assessed in a F9 laminin release assay; type: functional; conditions: Mus musculus, F9, 96 h; read-out: ED50 (the source's name)
[2] = molecular target: Cellular retinoic acid-binding protein 1 (Gallus gallus) (UniProt P40220); assay: Concentration of compound required to inhibit binding of 2.5 uM [3H]all-trans-retinoic acid by 50% in chick
Cellular retinoic acid-binding protein 1 (Gallus gallus), sequence (P40220 whole entry): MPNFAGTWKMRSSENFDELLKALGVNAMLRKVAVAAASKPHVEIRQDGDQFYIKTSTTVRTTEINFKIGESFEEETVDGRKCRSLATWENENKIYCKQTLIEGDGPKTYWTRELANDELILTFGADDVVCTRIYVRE
Method in brief: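 Chick embryo skin CRABP (12–13-day), with albumin removed on Affi-Gel Blue. Eluates (1 mg protein/0.4 mL) were incubated with saturable [³H]-all-trans-retinoic acid ± 1-, 5-, 10- or 25-fold molar excess of unlabeled retinoid. Free ligand was removed with dextran-coated charcoal, followed by filtration and counting of bound radioactivity. Nonspecific binding was defined with 25-fold excess of retinoic acid. ID50 from semilog plots.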

Oryctolagus cuniculus [3] = organism: Oryctolagus cuniculus; assay: Percentage inhibition of cholesterol-3-sulfate activity in rabbit at 0.1 nM.; type: functional
Method in brief: (§1)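 Rabbit tracheal epithelial cells in supplemented Ham's F12, given retinoid (0.1 or 10 nM) in Me₂SO from day 5 for 5 days. Cells were labeled 22 h with 25 μCi/mL Na₂³⁵SO₄, trypsinized, and extracted with CHCl₃/MeOH. Inhibition of ³⁵SO₄ incorporation into cholesterol 3-sulfate was measured relative to control.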

Oryctolagus cuniculus [4] = organism: Oryctolagus cuniculus; assay: Percentage inhibition of Transglutaminase activity in rabbit at 0.1 nM.; design: scale not given: the % may be the effect or the level left
Method in brief: (§2)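 Rabbit tracheal epithelial cells on fibronectin/BSA/vitrogen-coated dishes in supplemented Ham's F12, treated with retinoid in Me₂SO from day 5 for 5 days. Cells were sonicated in PBS with 10 mM dithiothreitol, and transglutaminase activity was measured as [³H]putrescine incorporation into casein, in triplicate.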

Oryctolagus cuniculus [5] = organism: Oryctolagus cuniculus; assay: Percentage inhibition of Transglutaminase activity in rabbit at 10 nM.; method in brief: as §2
[6] = molecular target: Ornithine decarboxylase (Mus musculus) (UniProt P00860); assay: Inhibitory effect of compound on the induction of ornithine decarboxylase in CD-1 mouse.
Ornithine decarboxylase (Mus musculus), sequence (P00860 whole entry, looked up): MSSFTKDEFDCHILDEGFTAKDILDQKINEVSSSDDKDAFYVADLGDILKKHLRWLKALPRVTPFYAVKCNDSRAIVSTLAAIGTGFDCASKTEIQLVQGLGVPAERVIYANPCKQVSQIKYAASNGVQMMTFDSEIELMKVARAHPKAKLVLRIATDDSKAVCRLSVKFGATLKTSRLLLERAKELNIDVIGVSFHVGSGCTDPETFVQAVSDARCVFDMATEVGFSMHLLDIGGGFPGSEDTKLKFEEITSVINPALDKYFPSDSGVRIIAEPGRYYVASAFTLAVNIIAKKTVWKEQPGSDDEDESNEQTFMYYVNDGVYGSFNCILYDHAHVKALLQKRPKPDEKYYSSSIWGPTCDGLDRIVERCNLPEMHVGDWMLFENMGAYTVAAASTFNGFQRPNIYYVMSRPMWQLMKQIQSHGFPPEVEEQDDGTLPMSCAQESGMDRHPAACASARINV

F9 [7] = assay: Ability to displace 3 uM retinoid and [3H]all-trans-retinoic acid in F9 embryonal carcinoma cells using F9 Plasminogen Activator releasing assay; type: functional; conditions: Mus musculus, F9, 4 days; read-out: ED50 (the source's name)
Oryctolagus cuniculus [8] = organism: Oryctolagus cuniculus; assay: Percentage inhibition of cholesterol-3-sulfate activity rabbit at 10 nM.; type: functional; design: scale not given: the % may be the effect or the level left; method in brief: as §1
Oryctolagus cuniculus [9] = organism: Oryctolagus cuniculus; assay: cross-linked envelope inhibition assay was performed at 10 nM compound concentration; type: functional; design: scale not given: the % may be the effect or the level left
Method in brief: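 Rabbit tracheal epithelial cells exposed to 1 × 10⁻⁸ M retinoid from day 6 of culture. Cross-linked envelope formation was determined on day 12, in triplicate.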

[10] = Inhibitory dose against tracheal organ culture reversal of keratinization; type: functional; conditions: Cricetulus griseus, Trachea; read-out: ID50 (the source's name)
Method in brief: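 Retinoid-deficient hamster tracheas in organ culture, scored for reversal of keratinization. At least six cultures per retinoid concentration; ID50 by polynomial interpolation.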

[11] = (§3) Inhibition of binding of [3H]all-trans-retinoic acid to cellular retinoic acid binding protein at 3 uM compound concentration, in rat; design: scale not given: the % may be the effect or the level left
Method in brief: (§4)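 CRABP partially purified from rat testis. Competition of 3 μM retinoid with [³H]-all-trans-retinoic acid, bound ligand separated by Sephadex G-25 gel filtration on 2-mL columns. Triplicate measurements.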

[12] = as §3; type: functional; design: scale not given: the % may be the effect or the level left; method in brief: as §4
[13] = molecular target: Cellular retinoic acid-binding protein 1 (Gallus gallus) (UniProt P40220)

Row | ID50 [2] [nM] | Control (Oryctolagus cuniculus [4]) [%] | Transglutaminase activity (% of control) (Oryctolagus cuniculus [5]) [%] | ID50 [6] [nM] | IC50 [10] [nM] | Control [11] [%] | ID50 [13] [nM] | SMILES | EC50 (F9 [1]) [nM] | Cholesterol sulfate synthesis (% of control) (Oryctolagus cuniculus [3]) [%] | EC50 (F9 [7]) [nM] | Control (Oryctolagus cuniculus [8]) [%] | Control (Oryctolagus cuniculus [9]) [%] | Control [12] [%]
1 | 4800 | 130 | 23 | 3.2 | > 0.1 |  |  | CC1(C)CCC(C)(C)c2cc(C3C[C@H]3c3ccc(C(=O)O)cc3)ccc21 (stereo not given in full) | 90 | 73 | 2 | 2 | <1 | 
2 |  |  | 15 | 0.04 | 0.01 |  | 1000 | CC1=C(/C=C/C(C)=C/C=C/C(C)=C/C(=O)O)C(C)(C)CCC1 [TRETINOIN] | 1.5 | 100 | 0.1 | 5 | <1 | 91
3 | 800 |  | 1 | 0.03 | 0.002 | 100 |  | C/C(=C\c1ccc(C(=O)O)cc1)c1ccc2c(c1)C(C)(C)CCC2(C)C | 1.5 | 6 | 0.08 | 1 | <1 | 
4 | 1000 |  | 68 | 142 | > 10 |  |  | C/C(=C(/C)c1ccc2c(c1)C(C)(C)CCC2(C)C)c1ccc(C(=O)O)cc1 | > 100 | 73 | > 10 | 33 | 100 | 
5 | 1000 | 10 | 5 | 0.03 | 0.007 | 27 |  | C/C(=C\c1ccc2c(c1)C(C)(C)CCC2(C)C)c1ccc(C(=O)O)cc1 | 1.5 | 2 | 0.7 | 1 | 0 | 
6 | 800 | 12 | 14 | 0.07 | 0.01 |  |  | CC1(C)CCC(C)(C)c2cc3cc(-c4ccc(C(=O)O)cc4)ccc3cc21 | 0.2 | 13 | 0.3 | 2 | <1 | 

Row | SMILES | ID50 [2] [nM] | Control (Oryctolagus cuniculus [4]) [%] | Transglutaminase activity (% of control) (Oryctolagus cuniculus [5]) [%] | ID50 [6] [nM] | IC50 [10] [nM] | Control [11] [%] | ID50 [13] [nM] | EC50 (F9 [1]) [nM] | Cholesterol sulfate synthesis (% of control) (Oryctolagus cuniculus [3]) [%] | EC50 (F9 [7]) [nM] | Control (Oryctolagus cuniculus [8]) [%] | Control (Oryctolagus cuniculus [9]) [%] | Control [12] [%]
7 | CC1(C)CCC(C)(C)c2cc(-c3ccc4cc(C(=O)O)ccc4c3)ccc21 | 1600 |  | 9 | 2.2 | 0.003 | 91 |  | 31 | 15 | 1 | 2 | <1 | 
8 | Cc1cc2c(cc1-c1ccc3cc(C(=O)O)ccc3c1)C(C)(C)CCC2(C)C | 4800 | 37 | 11 | 0.4 | 0.02 |  |  | > 100 | 12 | 0.5 | 2 | <1 | 
9 | Cc1c(-c2ccc3c(c2)C(C)(C)CCC3(C)C)ccc2cc(C(=O)O)ccc12 | 15000 | 114 | 47 | 66 | 0.08 |  |  | > 5000 | 187 | 3 | 14 | 5 | 
